CHOP UPR activ: activators of apoptotic CHOP UPR arm, primary screen, cell-based, CHO-CHOP luciferase reporter, luminescence, uHTS | activation, % at 10 µM | AID 449763, 2010 | actives 0.34% (n = 330,000) | UPR activation; percent of tunicamycin response over DMSO baseline;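 active means at 10 µM dose, activation of 40% or more, normalized to positive control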;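 further: 100% = tunicamycin at 10 µg/mL and 0% = DMSO alone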
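Test system: CHO CHOP reporter cells. Input: 500 CHO-CHOP cells per well. Medium: F12 with 10% FBS. Technique: luciferase luminescence. Measure: percent activation relative to tunicamycin control. Dosing: 10 µM compound, 0.5% DMSO. Timing: 16-18 h cell attachment, then 6 h compound exposure, 37 °C.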
XBP1 UPR activ: activators of adaptive XBP1 UPR arm, primary screen, cell-based, CHO-XBP1 luciferase reporter, luminescence, uHTS; actives 0.33% (n = 330,000); activation, % at 20 µM; IRE1-XBP1 UPR activation; percent of tunicamycin response, DMSO as zero; AID 463104, 2010;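 active means versus positive control, 20 µM dose yields 30% or more activation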;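 further: 100% = tunicamycin at 10 µg/mL and 0% = DMSO only wells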
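Material: CHO-XBP1 cells stably carrying IRE1-XBP1-driven luciferase reporter | Medium: F12 with 10% serum | Compound dosing: 20 µM single concentration, DMSO 1% | Incubation: Overnight seeding at 37 °C, 6 h compound treatment at 37 °C | Detection: Steady-Glo luminescence read | Read-out basis: % activation of reporter signal versus tunicamycin and DMSO controls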
Beta apoptosis: inhibitors of cytokine-induced beta cell apoptosis, primary screen, luminescence. INS-1E cytokine-induced death, ATP luminescence, 48 h; percent of positive-control rescue, neutral wells zero. protection from apoptosis, % (concentration not given with the values). actives 0.8% (n = 300,000);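 active means Every replicate reaches about 75%, or at least half do and their mean reaches it too, limit read from the data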;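 further: 0% = cytokine-treated negative control wells and 100% = positive control rescue; higher means more ATP so stronger rescue from cytokine killing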
CSC inhib: cancer stem cell viability inhibitors, primary screen, luminescence. AID 2717, 2010. inhibition, % at 7.5 µM. actives 1.1% (n = 300,000). cancer stem cell-like cells viability; in the data active means inhibition above about 75%; tested in HMLE shEcad cells
Mdm2 MdmX PPI: inhibitors of human Mdm2-MdmX association, primary screen, cell-based, luminescence, split luciferase, SaOS-2, uHTS; SaOS-2 split-luciferase Mdm2/MdmX complementation; inhibition, % at 8 µM; actives 3% (n = 330,000); AID 485346, 2010;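 active means inhibition of at least 50% at 8 µM in the primary screen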
Target sequence (O15151 whole entry, looked up): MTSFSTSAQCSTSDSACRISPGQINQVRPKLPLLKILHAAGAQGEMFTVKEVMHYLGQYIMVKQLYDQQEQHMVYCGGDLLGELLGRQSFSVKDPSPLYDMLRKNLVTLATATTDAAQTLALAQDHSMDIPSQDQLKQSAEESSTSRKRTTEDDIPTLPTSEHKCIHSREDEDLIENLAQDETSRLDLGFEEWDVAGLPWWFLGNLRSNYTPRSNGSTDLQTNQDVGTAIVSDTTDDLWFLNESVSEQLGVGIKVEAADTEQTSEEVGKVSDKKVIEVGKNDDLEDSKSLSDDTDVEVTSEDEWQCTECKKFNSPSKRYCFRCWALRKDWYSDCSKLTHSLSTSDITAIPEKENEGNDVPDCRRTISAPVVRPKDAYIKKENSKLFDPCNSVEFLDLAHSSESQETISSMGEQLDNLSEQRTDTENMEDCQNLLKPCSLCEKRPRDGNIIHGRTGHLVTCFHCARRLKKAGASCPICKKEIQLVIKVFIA
Target sequence (Q00987 whole entry, looked up): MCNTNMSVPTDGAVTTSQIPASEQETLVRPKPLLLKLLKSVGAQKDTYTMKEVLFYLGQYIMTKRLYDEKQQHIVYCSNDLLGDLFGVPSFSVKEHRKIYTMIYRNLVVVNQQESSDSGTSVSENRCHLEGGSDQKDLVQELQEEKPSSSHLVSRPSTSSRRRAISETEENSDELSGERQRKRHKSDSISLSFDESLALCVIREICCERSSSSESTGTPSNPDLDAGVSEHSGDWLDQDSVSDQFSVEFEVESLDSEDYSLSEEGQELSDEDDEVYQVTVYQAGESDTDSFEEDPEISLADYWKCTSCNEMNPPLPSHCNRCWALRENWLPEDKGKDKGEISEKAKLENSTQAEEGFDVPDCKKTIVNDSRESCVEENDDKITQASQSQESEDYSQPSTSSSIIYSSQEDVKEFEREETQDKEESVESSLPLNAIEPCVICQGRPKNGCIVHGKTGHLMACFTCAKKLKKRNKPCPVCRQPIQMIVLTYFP
SKKanGAS inh: S. pyogenes SKKanGAS growth inhibitors in kanamycin, primary screen, streptokinase expression inhibitor project, SKKanGAS strain, BacTiter-Glo luminescence | 6 h | inhibition, % at 7.5 µM | actives 1.3% (n = 300,000);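 active means mean replicate score, as percent of positive control median, at least 50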;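 further: strain carries kanamycin resistance gene driven by streptokinase promoter and grows in 40 µg/ml kanamycin; loss of luminescence reflects streptokinase promoter inhibition or plain growth inhibition; 0% = median of DMSO wells and 100% = positive control at its reference dose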
The depositor's hits bear a star; / = no result shown. Rows were chosen to be rich in hits. Some 4.8% of all compounds tested hit in one or more screens of this group.

SMILES | CHOP UPR activ | XBP1 UPR activ | Beta apoptosis | CSC inhib | Mdm2 MdmX PPI | SKKanGAS inh
CC(C)c1ccc(/C=N/NC(=O)c2cccc(Cl)c2)cc1 | / | / | 12 | 91* | / | -4
O=c1[nH]c(CSc2ncn[nH]2)nc2ccccc12 | 1 | -1 | 1 | -20 | -1 | -6
Cc1cccc(/C=C(\c2nc3ccccc3[nH]2)S(=O)(=O)c2ccccc2)c1 | / | / | / | / | / | 3
Cc1cccc(NC(=S)N/N=C/c2c[nH]c3ccccc23)c1 | 2 | -1 | 19 | 79* | 44 | 8
CCOc1ccc(NC(=O)CN(C)C(=O)c2cccnc2Sc2ccc(C)c(C)c2)cc1OCC | -2 | -8 | / | 10 | 20 | -11
Cc1ccc(S(=O)(=O)/N=C2/C=C(Sc3ncn[nH]3)C(=O)c3ccccc32)c(C)c1 | / | / | 129* | 103* | / | /
Cc1ccccc1OCCC(=O)OCC(=O)Nc1cc(S(=O)(=O)N2CCOCC2)ccc1Cl | 1 | -2 | -2 | -8 | 27 | -1
O=C(N/N=C/c1cc(Cl)ccc1O)c1cccnc1 | -2 | 0 | 86* | 31 | 31 | 85*
CCOc1ccc(NC(=O)c2c(NC(=O)CNCCN3CCOCC3)sc3c2CCC3)cc1 | 4 | 2 | / | 0 | 15 | 90*
COc1cc(OC)cc(C(=O)Nc2ccc(N3CCOCC3)cc2N2CCOCC2)c1 | -2 | -1 | -5 | -12 | 19 | /
Cc1cc(NC(=O)CSc2nc(C(C)C)nc3sc(C)c(C)c23)no1 | 0 | 10 | 7 | -11 | 12 | 22
Cc1cc2oc(=O)cc(CNc3ccccc3F)c2cc1O | 3 | -6 | 10 | 30 | 4 | 51*
Cc1onc(-c2ccccc2)c1C(=O)NC(=S)NNC(=O)c1ccccc1O | 0 | 0 | 85* | 9 | 30 | 87*
CCNc1nc(NCC)nc(-n2nc(C)cc2C)n1 | 11 | 6 | 16 | -8 | 34 | 87*
CCOC(=O)COc1ccc(/C=C2/SC(=Nc3ccccc3)N(Cc3cccnc3)C2=O)cc1OC | 2 | -6 | -1 | -9 | 42 | 28
COC(=O)CNC(=O)CNC(=O)c1nn(-c2ccc(OC)c(OC)c2)c(=O)c2ccccc12 | 0 | -6 | -14 | 2 | 0 | 2
O=C(CSc1ccccc1)OCC(=O)N1CCN(C(=O)c2ccco2)CC1 | -1 | -1 | 3 | -13 | 22 | /
Nc1c(-c2ccccc2)sc2ccc3ccccc3[n+]12 | 2 | -1 | / | -7 | -17 | -9
CC1=C(C(=O)OCc2ccc([N+](=O)[O-])cc2)N2C(=O)C(NC(=O)Cc3ccccc3)C2SC1 (stereo not given) | -1 | -2 | -2 | -4 | 2 | -3
C=CCSc1nc(-c2ccccc2)c2cc(Cl)ccc2n1 | -3 | -4 | 7 | -19 | 4 | 57*
COC(=O)c1ccc2c(=O)n(-c3ccccc3)c(SCN3C(=O)c4ccccc4C3=O)nc2c1 | 6 | -1 | 106* | -5 | 4 | 8
CCCN(CC1CC1)C(=O)COC(=O)c1oc2c(F)cccc2c1C | -1 | -1 | -6 | -22 | 27 | /
C#CCN1C(=O)S/C(=C\c2ccc(-c3ccc(Cl)c(C(=O)O)c3)o2)C1=O | 3 | -4 | / | / | -22 | 68*
CCCN1CCCc2cc(CN)ccc21 | 0 | -1 | 98* | 14 | 17 | -11
Cc1ccc(C(=O)O)cc1NC(=S)NC(=O)c1ccc(COc2ccccc2)cc1 | 0 | 5 | 0 | 5 | 28 | 19
SMILES | CHOP UPR activ | XBP1 UPR activ | Beta apoptosis | CSC inhib | Mdm2 MdmX PPI | SKKanGAS inh
Cc1ccc(/C=C(\C#N)C(=O)NC(C)c2ccccc2)o1 (stereo not given) | 0 | -3 | -8 | -14 | 7 | -6
Cc1ccc(NCc2ccco2)cc1C | 4 | -1 | -5 | -3 | -11 | 1
CCN1C(=O)/C(=C\c2ccc(-c3ccc([N+](=O)[O-])cc3OC)o2)SC1=Nc1cccc(C(=O)O)c1 | / | / | / | / | / | 56*
CC(C)(C)c1nc(SCC(=O)c2ccccc2)c2ccccc2n1 | 3 | 3 | 5 | 19 | -3 | 62*
O=C(NNc1ccccc1)C(=O)N1CCCCC1 | 1 | -2 | / | 111* | 16 | 1
CCCOc1ccc(C(=O)NC(=S)NNC(=O)c2c(-c3ccccc3)noc2C)cc1 | 0 | 10 | 17 | 31 | 33 | 100*
CN(CC1CCCO1)S(=O)(=O)c1ccc(C(=O)Nc2nnc(-c3ccccc3)o2)cc1 (stereo not given) | 5 | -7 | 6 | 21 | 24 | 84*
Cc1cccc(C(=O)Nc2ccc(C(=O)N/N=C/c3cccnc3)cc2)c1 | 2 | 6 | -7 | -6 | 20 | 15
O=C(Nc1nc(-c2cc(Cl)sc2Cl)cs1)c1cccs1 | 1 | 8 | 15 | 112* | 23 | 61*
CCCS(=O)(=O)N1CCCC(C(=O)Oc2ccc(C)c(C)c2)C1 (stereo not given) | 1 | -4 | 2 | 3 | 5 | -5
COc1cc(Cl)c(C)cc1NC(C)C(=O)Nc1cc(C(F)(F)F)ccc1N1CCOCC1 (stereo not given) | -1 | -5 | 0 | 42 | 34 | 11
COc1ccc(-n2cc(-c3ccc(OC(F)F)cc3)[n+]3c2CCCCC3)cc1 | -1 | 1 | 103* | -9 | -32 | -9
Cc1ccc(C)c(S(=O)(=O)Nc2cc(SCC(=O)O)c(O)c3ccccc23)c1 | / | / | 130* | 20 | / | /
O=C(N/N=C/c1cc(Br)cc(Br)c1O)c1ccncc1 | -1 | -1 | 79* | -6 | 18 | 69*
COc1ccc(OCC(O)CNCCOc2ccccc2OC)c(C(C)(C)C)c1 (stereo not given) | -1 | 7 | 26 | 24 | 39 | 1
CCOC(=O)/C(=N\Nc1ccccc1[N+](=O)[O-])c1csc(N)n1 | 0 | 0 | 9 | -1 | 27 | 12
S=C(NCc1ccncc1)Nc1ccc(Cl)c(Cl)c1 | -2 | 0 | -9 | 12 | -5 | 5
O=C(CP(=O)(c1ccccc1)c1ccccc1)N/N=C/c1cc(Br)cc(Br)c1O | 1 | 0 | / | / | 49 | 102*
